In the library only some 6.7% were active in any assay of this set; here they are far more common.
Beta cell apopt: beta cell apoptosis inhibition; INS-1E cytokine-induced death, ATP luminescence, 48 h; percent of positive-control rescue, neutral wells zero; protection from apoptosis, % (concentration not given with the values); actives 0.8% (n = 300,000);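 active means Every replicate reaches about 75%, or at least half do and their mean reaches it too, limit read from the data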;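 further: 0% = cytokine-treated negative control wells and 100% = positive control rescue; higher means more ATP so stronger rescue from cytokine killing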
CHOP inhibitor: inhibitors of CHOP induction in ER stress response; actives 3.8% (n = 220,000); CHO-K1 CHOP-promoter luciferase, tunicamycin-induced, 15-18 h; inhibition, % at 10 µM;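 active means compounds that reduced the stress-induced luciferase reporter signal by more than about 70% of percent inhibition, limit read from the data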;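 further: 0% = tunicamycin plus vehicle and 100% = wells without tunicamycin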
CSC inhib: blocks cancer stem cells; cancer stem cell-like cells viability, luminescence; inhibition, % at 7.5 µM; actives 1.1% (n = 300,000); AID 2717; in the data active means inhibition above about 75%; tested in HMLE shEcad cells
NR3A LBD binder: modulates the human NR3A ligand-binding domain. NR3A LBD differential scanning fluorimetry, Tm shift; 0% = protein alone, 100% = glycine-bound protein. Tm shift relative to glycine control, % at 25 µM. actives 2.5% (n = 340,000). AID 1259313;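 active means melting temperature shift of at least 10% of the positive control shift, at one fixed dose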
T cruzi repl: blocks replication of Trypanosoma cruzi; AID 1885; inhibition, % (concentration not given with the values); actives 1.4% (n = 300,000); T. cruzi beta-gal in NIH3T3, luminescence, 90 h;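 active means mean inhibition across valid replicates above about 55%, limit read from the data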;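 further: signal also drops with host cell toxicity which is not excluded here; 0% = plate median of DMSO wells and 100% = zero luminescence signal; higher percent means less beta-gal luminescence so fewer parasites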
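System: Mouse NIH/3T3 fibroblasts infected with β-gal-expressing T. cruzi Tulahuen C4 | Quantity: NIH/3T3 cells, 5,000 per well | Reagent: 5000 reporter trypomastigotes per well | Dosing: Compound pinned at 50 nL/well, DMSO | Schedule: 3 h host attachment, then at least 90 h co-culture | Detection: GalScreen luminescence, 60 min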
PREPL inhibitor: inhibits the human prolyl oligopeptidase-like enzyme. Q4J6C6. recombinant PREPL, fluorescence polarization activity-based probe. inhibition, % at 5.96 µM. actives 0.68% (n = 320,000). AID 2751; in the data active means inhibition above about 43%;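 further: 0% = enzyme with DMSO and 100% = wells lacking enzyme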
Target sequence (Q4J6C6 whole entry, looked up): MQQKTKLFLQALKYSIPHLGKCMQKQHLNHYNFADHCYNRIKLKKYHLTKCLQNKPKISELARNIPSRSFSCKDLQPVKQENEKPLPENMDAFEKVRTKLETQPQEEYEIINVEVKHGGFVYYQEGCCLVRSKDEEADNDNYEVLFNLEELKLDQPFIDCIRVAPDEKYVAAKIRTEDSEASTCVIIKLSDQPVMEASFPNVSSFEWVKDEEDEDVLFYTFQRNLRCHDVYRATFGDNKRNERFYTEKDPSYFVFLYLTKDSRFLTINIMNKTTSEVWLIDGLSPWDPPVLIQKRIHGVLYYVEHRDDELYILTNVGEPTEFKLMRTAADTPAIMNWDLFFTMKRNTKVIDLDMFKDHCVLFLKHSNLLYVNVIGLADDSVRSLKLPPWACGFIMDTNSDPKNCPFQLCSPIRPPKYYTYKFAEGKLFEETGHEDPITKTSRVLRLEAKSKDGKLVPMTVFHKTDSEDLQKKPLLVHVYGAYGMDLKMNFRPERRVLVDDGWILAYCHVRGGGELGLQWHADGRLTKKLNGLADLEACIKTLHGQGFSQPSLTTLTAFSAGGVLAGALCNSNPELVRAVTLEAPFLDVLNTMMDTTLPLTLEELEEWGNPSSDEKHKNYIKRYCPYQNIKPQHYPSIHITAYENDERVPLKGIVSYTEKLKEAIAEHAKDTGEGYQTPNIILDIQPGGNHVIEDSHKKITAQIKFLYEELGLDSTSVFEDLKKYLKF
* marks the source's active call; other numbers are inactive results; x = no result shown.

SMILES	Beta cell apopt	CHOP inhibitor	CSC inhib	NR3A LBD binder	T cruzi repl	PREPL inhibitor
O=C(Nc1cccc(S(=O)(=O)NC2=NCCC2)c1)c1cn(-c2ccccc2)nc1-c1ccc(F)cc1	8	x	32	12*	x	10
O=C1c2ccccc2C(=O)c2c(Nc3ccc(CCO)cc3)ccc(O)c21	22	6	88*	-10	-1	29
CC(C)c1cc(C(=O)Nc2cc(Br)ccc2O)no1	8	78*	25	-2	-6	4
Cc1ccc(NC(=O)Cn2nnc(C(=O)Nc3ccc(F)c(Cl)c3)c2N)cc1	x	x	-1	32*	0	2
COc1ccc(CN(C)c2ncnc3sccc23)c(OC)c1OC	10	x	77*	-2	21	13
CCn1c(SCC(=O)NC2CCCC2)nnc1-c1cccnc1	-6	x	-4	-2	-5	2
CC(C)c1c(C(=O)N/N=C/c2c[nH]c3ccccc23)nnn1-c1nonc1N	-5	x	-1	38*	-4	15
COc1cccc(/C=C2\CCc3ccccc3C2=O)c1	4	-14	16	22*	15	-3
CC(C)NS(=O)(=O)c1ccc(NC(=O)C(C)OC(=O)CCC2CCCC2)cc1 (configuration not stated)	-3	x	-6	-6	x	2
O=C(Nc1ccc2c(c1)CCC2)c1ccccc1	14	5	4	14*	1	1
Cc1c(Cl)ccc2c(C(=O)NCCN3CCCCC3)cc(-c3ccccn3)nc12	11	22	19	-2	-7	-52
CCOc1ccc(CN2CCN(Cc3cccc4nonc34)CC2CCO)cc1 (configuration not stated)	0	4	-9	-4	60*	-3
CCC(=O)NC1=C(Cl)C(=O)C(NC(=O)CC)=C(Cl)C1=O	x	87*	x	-5	x	x
CCn1nnnc1SCC(=O)N(C)C1CCS(=O)(=O)C1 (configuration not stated)	-8	x	x	-2	x	5
C/C(=N\Nc1cc(C(F)(F)F)ccc1Cl)c1ccccc1O	14	57	77*	-2	4	6
COc1ccc(N2C(=O)C3C(c4ccc(C(=O)O)cc4)NC(Cc4ccccc4)(C(=O)O)C3C2=O)c([N+](=O)[O-])c1 (configuration not stated)	-1	5	-8	-2	-5	2
COc1cc(/C=N/Nc2cc(C)nc(N)n2)ccc1O	9	x	-10	2	-7	-2
N#Cc1ccc(CN2CCN(C(=O)Cn3nc(C(N)=O)c4ccccc4c3=O)CC2)cc1	1	x	-5	-5	5	-1
CCOc1ccc(NC(=O)CCc2c(C)nn(-c3ccc(N4CCCCC4)nn3)c2C)cc1	11	x	-4	14*	20	9
CC(=O)N1N=C2c3ccccc3CCC2C1c1ccc(F)cc1 (configuration not stated)	0	12	-5	1	3	9
COCc1c(C(=O)N/N=C(/C)c2ccc(OCc3ccccc3)cc2)nnn1-c1nonc1N	-6	x	-16	-7	6	12
O=C(NCCCl)Nc1cccnc1Cl	-2	-1	-10	1	-8	-4
COc1ccc(-n2cc(-c3ccccc3)c3c(N4CCOCC4)ncnc32)cc1	9	81*	102*	0	36	14
NC(=O)C1CCN(C(=O)C2CCC(=O)N(CC3CCCCC3)C2)CC1 (configuration not stated)	-5	x	-2	-2	-7	1
COc1ccc(Nc2nc(NC(C)(C)C)nc(N3CCCC3)n2)c(OC)c1	47	84*	26	-1	46	4
SMILES	Beta cell apopt	CHOP inhibitor	CSC inhib	NR3A LBD binder	T cruzi repl	PREPL inhibitor
Cc1csc(SCC(=O)Nc2ccccn2)n1	-3	1	-9	3	-9	9
C/C(=N\N=C\c1ccccc1F)c1nnn(-c2nonc2N)c1C	2	10	-24	25*	-2	-10
COc1ccc(C(=O)/C(C#N)=N/Nc2cccc([N+](=O)[O-])c2)cc1	x	16	x	10*	22	x
CC(C)(C)c1ccc(-n2nc(C(N)=O)c(O)cc2=O)cc1	x	-4	-5	-1	-2	13
Cn1c2ccccc2c2ccc3c(c21)C(=O)C=CC3=O	x	x	x	-12	x	x
CC(=O)Nc1ccc(NC(=O)C(C)Sc2n[nH]c(-c3ccc(C)cc3)n2)cc1 (configuration not stated)	6	x	-9	-2	-6	4
Cc1cnc(NC(=O)c2c(O)c3cccc4c3n(c2=O)CCC4)s1	x	76*	x	x	7	x
COc1cccc(CN2CC(C(=O)N(C)Cc3ccnc4ccccc34)CCC2=O)c1 (configuration not stated)	0	x	x	2	-12	0
N#CCCn1cc(/C=N/NC(N)=S)c(-c2ccc(-c3ccccc3)cc2)n1	16	-51	14	5	63*	7
CN(C(=O)CN(C)S(=O)(=O)c1ccc(F)cc1)c1c(N)n(Cc2ccccc2)c(=O)[nH]c1=O	-4	x	12	0	-8	5
CCCc1ccc(-c2cc(NC(=O)CSc3nnc(N)s3)n(-c3ccccc3)n2)cc1	7	-3	85*	10	28	12
CCC(=O)Nc1cccc(-c2cn3cccc(C)c3n2)c1	-1	1	-5	15*	-12	-6
Nc1ccc2oc(-c3ccccc3Cl)nc2c1	0	39	-11	-3	10	9
CN(C)c1nc(N)nc(CSc2nc3c(c(=O)n(C)c(=O)n3C)n2Cc2ccccc2F)n1	-9	72*	-20	-1	5	-4
CCCCN(CC)CCCNC(=S)Nc1ccc2nc3n(c(=O)c2c1)CCCCC3	6	-36	-6	1	56*	7
CC(CCc1ccccc1)NC(=O)COC(=O)C(CCC(N)=O)NC(=O)c1ccc(F)cc1 (configuration not stated)	-3	x	-6	4	x	6
CC(=O)N1CCN(c2nc(CC(C)C)c3c(c2C#N)CCC3)CC1	10	20	18	-2	11	10
C=CCN1C(=O)/C(=C/c2ccc(O)cc2)S/C1=N/c1nccs1	0	16	55	20*	-18	18
CCCCCC1CC(CC(=O)O)C(=O)O1 (configuration not stated)	0	-6	x	1	-4	12
CN(C)S(=O)(=O)c1cccc(COc2ncnc3c(Cl)cc(Cl)cc23)c1	0	x	-3	-4	22	-6
O=C1OC(c2ccc(Cl)cc2)=C/C1=C/c1cccnc1	3	x	-9	-2	-4	-3
FC(F)(F)c1cnc(Sc2nc3nccc(-c4ccc(Cl)cc4)n3n2)c(Cl)c1	2	60	-3	5	55*	6
CC(C)(C)NC(=O)c1ccc(COc2ccc(Cl)cc2Cl)o1	x	x	x	-10	15	36
O=C(COc1ccccc1)NC(=S)Nc1ccc2c(c1)Cc1ccccc1-2	-2	18	x	-7	61*	1
COc1ccc(-c2cc(-c3ccc(Br)cc3)nc3ncnn23)cc1OC	8	79*	-3	-1	9	-2
